Reference: ChEMBL document CHEMBL1687700, “Discovery of an Orally Efficacious Imidazo[5,1-f][1,2,4]triazine Dual Inhibitor of IGF-1R and IR” (ACS Med Chem Lett, 2010)
Values belong to the compound of their own block, whether it stands above or below them.

What was measured:
[1] = molecular target: Insulin-like growth factor 1 receptor (Homo sapiens, UniProt P08069); test: Inhibition of auto-phosphorylation of human IGF1R expressed in mouse NIH-3T3 cells after 2 hrs by luminometry; assay type: cell-based, NIH3T3
Sequence of Insulin-like growth factor 1 receptor (P08069 31-736 limits assumed): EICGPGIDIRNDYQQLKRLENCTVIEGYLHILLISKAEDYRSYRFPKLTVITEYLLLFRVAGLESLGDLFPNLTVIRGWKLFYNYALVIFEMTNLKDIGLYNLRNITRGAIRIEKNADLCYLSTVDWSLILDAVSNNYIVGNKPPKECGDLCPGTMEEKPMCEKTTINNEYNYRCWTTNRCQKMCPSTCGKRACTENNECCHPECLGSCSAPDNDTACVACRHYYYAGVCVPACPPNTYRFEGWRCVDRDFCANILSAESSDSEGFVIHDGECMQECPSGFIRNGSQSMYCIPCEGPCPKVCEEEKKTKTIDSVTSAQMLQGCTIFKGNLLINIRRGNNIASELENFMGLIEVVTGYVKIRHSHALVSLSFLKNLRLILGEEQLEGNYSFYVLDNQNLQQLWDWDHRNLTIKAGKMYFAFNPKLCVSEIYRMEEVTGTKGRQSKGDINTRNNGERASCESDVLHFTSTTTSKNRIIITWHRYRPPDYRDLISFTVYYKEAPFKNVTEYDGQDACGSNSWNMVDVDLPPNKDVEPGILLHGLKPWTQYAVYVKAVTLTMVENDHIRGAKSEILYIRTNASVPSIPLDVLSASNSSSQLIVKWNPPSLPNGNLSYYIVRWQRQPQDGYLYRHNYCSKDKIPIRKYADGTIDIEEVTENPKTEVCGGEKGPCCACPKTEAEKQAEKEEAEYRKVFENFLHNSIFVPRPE
Sequence of Insulin-like growth factor 1 receptor (P08069 741-1367 limits assumed): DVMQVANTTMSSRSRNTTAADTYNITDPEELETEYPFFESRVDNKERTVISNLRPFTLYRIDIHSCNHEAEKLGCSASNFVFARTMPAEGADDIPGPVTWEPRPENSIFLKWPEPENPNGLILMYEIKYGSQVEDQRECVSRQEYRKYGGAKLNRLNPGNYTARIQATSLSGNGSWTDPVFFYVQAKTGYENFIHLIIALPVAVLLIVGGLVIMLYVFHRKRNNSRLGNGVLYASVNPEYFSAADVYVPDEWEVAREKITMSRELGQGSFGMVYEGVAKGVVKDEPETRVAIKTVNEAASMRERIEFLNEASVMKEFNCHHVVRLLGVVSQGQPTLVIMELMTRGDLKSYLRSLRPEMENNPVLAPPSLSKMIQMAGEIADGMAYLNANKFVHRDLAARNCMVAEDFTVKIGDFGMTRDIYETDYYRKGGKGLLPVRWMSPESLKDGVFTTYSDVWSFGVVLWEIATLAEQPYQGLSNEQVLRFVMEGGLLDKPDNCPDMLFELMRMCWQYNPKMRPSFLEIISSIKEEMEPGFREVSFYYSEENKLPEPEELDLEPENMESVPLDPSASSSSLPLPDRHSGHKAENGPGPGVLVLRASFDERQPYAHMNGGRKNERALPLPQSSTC

[2] = Genotoxicity in Salmonella Typhimurium by Ames test in absence of S9 liver microsomes; assay type: toxicity, Microsome; conditions: salmonella enterica subsp. enterica serovar typhimurium
[3] = Extraction ratio of hepatic clearance to hepatic blood flow in mouse microsomes; assay type: ADME, Microsome; conditions: liver microsomes
[4] = Extraction ratio of hepatic clearance to hepatic blood flow in human microsomes; assay type: ADME, Microsome; conditions: liver microsomes
[5] = molecular target: Insulin receptor (Homo sapiens, UniProt P06213); test: Inhibition of auto-phosphorylation of human IR expressed in human HepG2 cells after 2 hrs by luminometry; assay type: cell-based
Sequence of Insulin receptor (P06213 28-758 limits assumed): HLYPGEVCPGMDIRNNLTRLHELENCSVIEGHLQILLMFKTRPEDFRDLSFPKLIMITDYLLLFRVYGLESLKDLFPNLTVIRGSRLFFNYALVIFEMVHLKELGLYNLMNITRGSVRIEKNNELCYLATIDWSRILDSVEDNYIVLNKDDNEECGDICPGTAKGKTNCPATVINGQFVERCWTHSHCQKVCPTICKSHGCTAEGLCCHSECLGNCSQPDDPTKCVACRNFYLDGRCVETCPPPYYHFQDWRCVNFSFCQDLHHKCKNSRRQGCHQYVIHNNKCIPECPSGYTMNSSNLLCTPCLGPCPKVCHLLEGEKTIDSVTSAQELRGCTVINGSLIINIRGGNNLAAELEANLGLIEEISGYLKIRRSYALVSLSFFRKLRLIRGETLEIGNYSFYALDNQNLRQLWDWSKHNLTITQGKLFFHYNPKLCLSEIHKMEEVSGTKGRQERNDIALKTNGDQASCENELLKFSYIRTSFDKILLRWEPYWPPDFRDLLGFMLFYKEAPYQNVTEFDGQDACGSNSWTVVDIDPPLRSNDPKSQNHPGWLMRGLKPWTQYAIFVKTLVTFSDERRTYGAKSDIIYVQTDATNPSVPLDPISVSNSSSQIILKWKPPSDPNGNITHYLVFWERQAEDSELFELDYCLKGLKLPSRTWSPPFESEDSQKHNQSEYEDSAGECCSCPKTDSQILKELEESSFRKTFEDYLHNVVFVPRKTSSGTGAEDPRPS
Sequence of Insulin receptor (P06213 763-1382 limits assumed): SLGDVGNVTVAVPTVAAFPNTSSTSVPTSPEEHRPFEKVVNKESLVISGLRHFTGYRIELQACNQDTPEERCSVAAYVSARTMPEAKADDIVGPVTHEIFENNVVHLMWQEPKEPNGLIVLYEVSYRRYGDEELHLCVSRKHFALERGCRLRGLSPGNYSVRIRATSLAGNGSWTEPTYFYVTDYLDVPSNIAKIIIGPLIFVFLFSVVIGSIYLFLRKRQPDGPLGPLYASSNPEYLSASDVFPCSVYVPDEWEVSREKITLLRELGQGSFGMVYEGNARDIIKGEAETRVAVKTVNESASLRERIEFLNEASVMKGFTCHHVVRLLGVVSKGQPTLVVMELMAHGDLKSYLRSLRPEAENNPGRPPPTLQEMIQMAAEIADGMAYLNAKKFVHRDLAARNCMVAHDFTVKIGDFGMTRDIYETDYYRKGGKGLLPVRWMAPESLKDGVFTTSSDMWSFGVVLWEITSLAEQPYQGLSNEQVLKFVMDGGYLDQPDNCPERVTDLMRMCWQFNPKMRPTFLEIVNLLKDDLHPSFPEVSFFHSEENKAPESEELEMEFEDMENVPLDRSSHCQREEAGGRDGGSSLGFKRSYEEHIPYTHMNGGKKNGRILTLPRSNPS

[6] = Permeability of the compound by PAMPA assay at pH 5.0; assay type: ADME; conditions: read-out: permeability
Procedure, shortened: (§1)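 Parallel artificial membrane permeability assay run at pH 5.0 and pH 7.4; permeability reported in nm/s.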

[7] = Permeability of the compound by PAMPA assay at pH 7.4; assay type: ADME; conditions: read-out: permeability; procedure, shortened: as §1
[8] = Clearance in CD-1 mouse at 5 mg/kg, iv administered as single dose; assay type: ADME, organism-based; design: dose 5 mg/kg, route intravenous; conditions: in vivo
[9] = Volume of distribution at steady state in CD-1 mouse at 5 mg/kg, iv administered as single dose; assay type: ADME, organism-based; design: dose 5 mg/kg, route intravenous; conditions: in vivo, read-out: Vdss
[10] = Cmax in CD-1 mouse plasma at 25 mg/kg, po administered as single dose; assay type: ADME, organism-based; design: dose 25 mg/kg, route oral
[11] = tested on: Mus musculus; test: Oral bioavailability in CD-1 mouse at 25 mg/kg, po administered as single dose; assay type: ADME, organism-based; conditions: mouse, in vivo
[12] = Antiproliferative activity against human GEO cells expressing IR assessed as intracellular ATP content after 3 days by Cell Titre-Glo luminescent assay; assay type: functional, cell-based; conditions: 72 h
[13] = Antiproliferative activity against human GEO cells expressing IGF-1R assessed as intracellular ATP content after 3 days by Cell Titre-Glo luminescent assay; assay type: functional, cell-based; conditions: 72 h
[14] = Cmax in Sprague-Dawley rat at 25 mg/kg, po administered as single dose; assay type: ADME, organism-based; design: dose 25 mg/kg, route oral; conditions: in vivo
[15] = AUC in Sprague-Dawley rat at 25 mg/kg, po administered as single dose; assay type: ADME, organism-based; design: dose 25 mg/kg, route oral; conditions: plasma
Procedure, shortened: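 Single oral dose of 25 mg/kg, given as the free base in 50:50 PEG-400:25 mM tartaric acid, to female rats. Plasma AUC (ng h/mL) is reported as the median. Clearance parameters come from a separate 5 mg/kg iv dose.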

[16] = Clearance in Sprague-Dawley rat at 5 mg/kg, iv administered as single dose; assay type: ADME, organism-based; design: dose 5 mg/kg, route intravenous; conditions: in vivo
Procedure, shortened: (§2)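 Single 5 mg/kg iv dose used to derive clearance and Vss; median values reported per species (female rat, male rhesus monkey).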

[17] = Volume of distribution at steady state in Sprague-Dawley rat at 5 mg/kg, iv administered as single dose; assay type: ADME, organism-based; design: dose 5 mg/kg, route intravenous; conditions: in vivo, read-out: Vdss; procedure, shortened: as §2
[18] = Oral bioavailability in Sprague-Dawley rat at 25 mg/kg administered as single dose; assay type: ADME, organism-based; conditions: in vivo
[19] = molecular target: Cytochrome P450 3A4 (Homo sapiens, UniProt P08684); test: Inhibition of CYP3A4; assay type: ADME
Sequence of Cytochrome P450 3A4 (P08684 whole entry): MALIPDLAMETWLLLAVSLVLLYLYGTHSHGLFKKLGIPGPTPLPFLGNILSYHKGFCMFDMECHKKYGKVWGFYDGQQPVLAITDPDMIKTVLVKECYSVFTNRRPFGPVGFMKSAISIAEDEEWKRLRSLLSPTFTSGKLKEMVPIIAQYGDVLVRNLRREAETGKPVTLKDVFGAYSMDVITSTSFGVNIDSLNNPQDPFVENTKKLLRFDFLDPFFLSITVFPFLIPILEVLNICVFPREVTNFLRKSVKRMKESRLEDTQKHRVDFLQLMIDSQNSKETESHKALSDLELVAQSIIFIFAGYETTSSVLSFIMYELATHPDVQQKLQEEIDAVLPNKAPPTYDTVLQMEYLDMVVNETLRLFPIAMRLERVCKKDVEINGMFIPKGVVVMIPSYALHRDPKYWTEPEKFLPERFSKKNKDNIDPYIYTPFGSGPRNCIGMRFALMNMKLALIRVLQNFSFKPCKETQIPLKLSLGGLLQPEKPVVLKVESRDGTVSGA

[20] = molecular target: T1, Cytochrome P450 1A2 (Homo sapiens, UniProt P05177); test: Inhibition of CYP1A2; assay type: ADME
T1 sequence (P05177 whole entry): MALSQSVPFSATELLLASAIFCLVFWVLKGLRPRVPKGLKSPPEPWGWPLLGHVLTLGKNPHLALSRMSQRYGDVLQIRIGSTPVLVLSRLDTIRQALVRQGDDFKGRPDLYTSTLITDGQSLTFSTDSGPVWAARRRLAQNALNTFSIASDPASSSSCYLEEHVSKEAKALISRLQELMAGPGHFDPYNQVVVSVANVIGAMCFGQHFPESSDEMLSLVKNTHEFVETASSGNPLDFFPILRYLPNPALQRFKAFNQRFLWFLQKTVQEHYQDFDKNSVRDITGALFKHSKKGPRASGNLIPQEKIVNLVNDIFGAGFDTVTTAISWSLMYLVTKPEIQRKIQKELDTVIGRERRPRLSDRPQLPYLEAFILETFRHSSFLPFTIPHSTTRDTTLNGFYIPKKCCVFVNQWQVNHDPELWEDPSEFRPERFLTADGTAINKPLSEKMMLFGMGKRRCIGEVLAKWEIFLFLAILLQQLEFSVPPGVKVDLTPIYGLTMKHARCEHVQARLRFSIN

[21] = molecular target: Cytochrome P450 2D6 (Homo sapiens, UniProt P10635); test: Inhibition of CYP2D6; assay type: ADME
Sequence of Cytochrome P450 2D6 (P10635 whole entry): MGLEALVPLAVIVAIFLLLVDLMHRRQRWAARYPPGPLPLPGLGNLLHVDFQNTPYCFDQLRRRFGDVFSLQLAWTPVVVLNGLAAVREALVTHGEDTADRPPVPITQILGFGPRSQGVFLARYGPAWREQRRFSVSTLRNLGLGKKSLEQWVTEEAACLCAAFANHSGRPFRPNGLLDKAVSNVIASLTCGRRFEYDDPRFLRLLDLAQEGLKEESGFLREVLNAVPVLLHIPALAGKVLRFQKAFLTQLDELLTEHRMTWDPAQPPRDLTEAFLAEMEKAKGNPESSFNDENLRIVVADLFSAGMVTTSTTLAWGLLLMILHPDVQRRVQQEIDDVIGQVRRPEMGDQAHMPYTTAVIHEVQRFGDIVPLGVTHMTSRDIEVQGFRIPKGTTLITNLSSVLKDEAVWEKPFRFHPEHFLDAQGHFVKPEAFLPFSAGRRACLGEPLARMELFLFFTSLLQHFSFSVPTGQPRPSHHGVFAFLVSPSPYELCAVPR

[22] = Genotoxicity in Salmonella Typhimurium by Ames test in presence of S9 liver microsomes; assay type: toxicity, Microsome; conditions: salmonella enterica subsp. enterica serovar typhimurium
[23] = organism: Rattus norvegicus; test: Toxicity in rat after 14 days; assay type: organism-based; conditions: in vivo, 336 h
[24] = Cmax in rhesus monkey at 30 mg/kg, po administered as single dose; assay type: ADME, organism-based, Macaca mulatta; design: dose 30 mg/kg, route oral; conditions: in vivo
Procedure, shortened: (§3)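 Rhesus monkey (male), single oral dose of the HCl salt in 40% w/v hydroxypropyl-β-cyclodextrin vehicle; median PK parameters reported; bioavailability referenced to a 5 mg/kg iv dose.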

[25] = Cmax in CD-1 mouse at 25 mg/kg, po administered as single dose; assay type: ADME, organism-based; design: dose 25 mg/kg, route oral; conditions: in vivo
[26] = AUC in rhesus monkey at 30 mg/kg, po administered as single dose; assay type: ADME, organism-based, Macaca mulatta; design: dose 30 mg/kg, route oral; conditions: plasma; procedure, shortened: as §3
[27] = AUC in CD-1 mouse at 25 mg/kg, po administered as single dose; assay type: ADME, organism-based; design: dose 25 mg/kg, route oral; conditions: plasma
Procedure, shortened: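 Single oral dose of 25 mg/kg, given as the HCl salt in 40% w/v hydroxypropyl-β-cyclodextrin, to female mice. Plasma exposure is reported as AUC (ng h/mL), with median values given. CL and Vss come from a separate 5 mg/kg iv dose.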

[28] = Clearance in rhesus monkey at 5 mg/kg, iv administered as single dose; assay type: ADME, organism-based, Macaca mulatta; design: dose 5 mg/kg, route intravenous; conditions: in vivo; procedure, shortened: as §2
[29] = Volume of distribution at steady state in rhesus monkey at 5 mg/kg, iv administered as single dose; assay type: ADME, organism-based, Macaca mulatta; design: dose 5 mg/kg, route intravenous; conditions: in vivo, read-out: Vdss; procedure, shortened: as §2
[30] = Oral bioavailability in rhesus monkey at 30 mg/kg administered as single dose; assay type: ADME, organism-based, Macaca mulatta; conditions: in vivo; procedure, shortened: as §3
[31] = Oral bioavailability in CD-1 mouse at 25 mg/kg administered as single dose; assay type: ADME, organism-based; conditions: in vivo
[32] = tested on: Mus musculus; test: Inhibition of human IGF1R phosphorylation in human GEO cells xenografted in CD-1 nu/nu mouse at 10 mg/kg, po administered as single dose in 40% Trappsol upto 8 hrs; assay type: functional; conditions: CD-1, GEO
Procedure, shortened: (§4)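 GEO xenograft mice given a single 10 mg/kg oral dose; tumors and plasma sampled over time; tumor pIGF-1R and pIR content expressed as percentage of vehicle-treated controls alongside plasma drug level; means ± SD.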

[33] = Plasma concentration in human GEO cells xenografted CD-1 nu/nu mouse at 10 mg/kg, po administered as single dose in 40% Trappsol upto 8 hrs; assay type: ADME, organism-based; design: dose 10 mg/kg, route oral; procedure, shortened: as §4
[34] = tested on: Mus musculus; test: Inhibition of human IGF1R phosphorylation in human GEO cells xenografted in CD-1 nu/nu mouse at 10 mg/kg, po administered as single dose in 40% Trappsol after 16 hrs; assay type: functional; conditions: CD-1, GEO; procedure, shortened: as §4
[35] = Plasma concentration in human GEO cells xenografted CD-1 nu/nu mouse at 10 mg/kg, po administered as single dose in 40% Trappsol after 16 hrs; assay type: ADME, organism-based; design: dose 10 mg/kg, route oral; procedure, shortened: as §4
[36] = tested on: Mus musculus; test: Inhibition of IR phosphorylation in human GEO cells xenografted in CD-1 nu/nu mouse at 10 mg/kg, po administered as single dose in 40% Trappsol; assay type: functional; conditions: CD-1, GEO; procedure, shortened: as §4
[37] = Antitumor activity against human GEO cells xenografted in CD-1 nu/nu mouse assessed as tumor growth inhibition at 10 mg/kg, po bid administered for 14 days; assay type: functional; conditions: 336 h, read-out: TGI
Procedure, shortened: (§5)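 Nude mouse xenografts dosed orally (HCl salt in 40% w/v hydroxypropyl-β-cyclodextrin) once or twice daily for 14 days; tumor volume expressed as percentage of initial volume, mean ± SE; body weight monitored.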

[38] = Antitumor activity against human GEO cells xenografted in CD-1 nu/nu mouse assessed as tumor growth inhibition at 20 mg/kg, po administered once daily for 14 days; assay type: functional; conditions: 336 h, read-out: TGI; procedure, shortened: as §5
[39] = Antitumor activity against human GEO cells xenografted in CD-1 nu/nu mouse assessed as tumor growth inhibition at 5 mg/kg, po bid administered for 14 days; assay type: functional; conditions: 336 h, read-out: TGI; procedure, shortened: as §5
[40] = tested on: Mus musculus; test: Inhibition of human IGF1R phosphorylation in human GEO cells xenografted in CD-1 nu/nu mouse at 10 mg/kg, po bid administered for 14 days; assay type: functional; conditions: CD-1, GEO, 336 h
Procedure, shortened: (§6)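 GEO xenografts dosed orally for 14 days (qd or bid); tumors removed after last dose, up to 24 h, for pIGF-1R and pIR content relative to vehicle controls; means ± SE.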

[41] = tested on: Mus musculus; test: Inhibition of human IGF1R phosphorylation in human GEO cells xenografted in CD-1 nu/nu mouse at 20 mg/kg, po administered once daily for 14 days; assay type: functional; conditions: CD-1, GEO, 336 h; procedure, shortened: as §6
[42] = tested on: Mus musculus; test: Inhibition of human IGF1R phosphorylation in human GEO cells xenografted in CD-1 nu/nu mouse at 5 mg/kg, po bid administered for 14 days; assay type: functional; conditions: CD-1, GEO, 336 h; procedure, shortened: as §6
[43] = tested on: Mus musculus; test: Inhibition of IR phosphorylation in human GEO cells xenografted in CD-1 nu/nu mouse at 5 mg/kg, po bid administered for 14 days; assay type: functional; conditions: CD-1, GEO, 336 h; procedure, shortened: as §6
[44] = tested on: NIH3T3; test: Antitumor activity against mouse NIH/3T3 cells xenografted in CD-1 nu/nu mouse assessed as tumor growth inhibition at 10 mg/kg, po bid administered for 14 days; assay type: functional; conditions: NIH3T3, 336 h
[45] = Plasma protein binding in mouse; assay type: ADME, cell-free; conditions: read-out: PPB (converted)
Procedure, shortened: (§7)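 Plasma protein binding determined by ultracentrifugation in mouse, rat and human plasma; percent bound reported.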

[46] = Plasma protein binding in rat; assay type: ADME, cell-free; conditions: read-out: PPB (converted); procedure, shortened: as §7
[47] = Plasma protein binding in human; assay type: ADME, cell-free; conditions: read-out: PPB (converted); procedure, shortened: as §7

- IC50 [1]: 17 nM
- hepatic extraction ratio [3]: 0.43
- hepatic extraction ratio [4]: 0.55
- IC50 [5]: 76 nM
- Papp [6]: 109 ×10⁻⁶ cm/s
- Papp [7]: 110 ×10⁻⁶ cm/s
- clearance [8]: 4 mL/min/kg
- Vd [9]: 1 L/kg
- Cmax [10]: 20.5 µM
- F [11]: 162%
- Cmax [14]: 11.3 µM
- AUC [15]: 62400 ng·h/mL
- clearance [16]: 4 mL/min/kg
- Vd [17]: 0.97 L/kg
- bioavailability [18]: 64%
- IC50 [19]: > 25000 nM
- IC50 [20]: > 25000 nM
- IC50 [21]: > 25000 nM
SMILES: C[C@]1(O)C[C@@H](c2nc(-c3ccc4ccc(-c5ccccc5)nc4c3F)c3c(N)ncnn32)C1
- Activity [2]: Non-toxic
- EC50 [12]: 130 nM
- EC50 [13]: 130 nM
- Activity [22]: Non-toxic
- Activity [23]: Non-toxic

- Cmax [24]: 10.8 µM
- Cmax [25]: 35.2 µM
- AUC [26]: 31400 ng·h/mL
- AUC [27]: 240000 ng·h/mL
- clearance [28]: 15 mL/min/kg
- Vd [29]: 0.55 L/kg
- bioavailability [30]: 97%
- bioavailability [31]: 100%
- concentration at 8 h [33]: > 4 µM
- concentration at 16 h [35]: 0.38 µM
- fraction unbound [45]: 0.015
- fraction unbound [46]: 0.034
- fraction unbound [47]: 0.027
SMILES: C[C@]1(O)C[C@@H](c2nc(-c3ccc4ccc(-c5ccccc5)nc4c3F)c3c(N)ncnn32)C1.Cl
- inhibition in vivo at 10 mg/kg [32]: > 70%
- inhibition in vivo at 10 mg/kg [34]: 50%
- inhibition in vivo at 10 mg/kg [36]: 50%
- inhibition in vivo at 10 mg/kg [37]: 91%
- inhibition in vivo at 20 mg/kg [38]: 85%
- inhibition in vivo at 5 mg/kg [39]: 31%
- inhibition in vivo at 10 mg/kg [40]: > 70%
- inhibition in vivo at 20 mg/kg [41]: > 70%
- inhibition in vivo at 5 mg/kg [42]: 40%
- inhibition in vivo at 5 mg/kg [43]: 40%
- inhibition in vivo at 10 mg/kg [44]: 100%
